# pIC50: −log10 of the molar value.
# Experiments:
# [1] = target: Mitogen-activated protein kinase 10 (Homo sapiens, UniProt P53779); assay: Inhibition of recombinant 6x-His-tagged JNK3 (39 to 402 residues) (unknown origin) expressed in Escherichia coli BL21(DE3) assessed as reduction in ATF2 phosphorylation measured after 50 mins by ELISA
# [2] = target: Mitogen-activated protein kinase 14 (Homo sapiens, UniProt Q16539); assay: Inhibition of GST-His tagged human p38alpha expressed in Escherichia coli assessed as reduction in ATF2 phosphorylation measured after 60 mins by ELISA
# Sequence of Mitogen-activated protein kinase 14 (Q16539 whole entry): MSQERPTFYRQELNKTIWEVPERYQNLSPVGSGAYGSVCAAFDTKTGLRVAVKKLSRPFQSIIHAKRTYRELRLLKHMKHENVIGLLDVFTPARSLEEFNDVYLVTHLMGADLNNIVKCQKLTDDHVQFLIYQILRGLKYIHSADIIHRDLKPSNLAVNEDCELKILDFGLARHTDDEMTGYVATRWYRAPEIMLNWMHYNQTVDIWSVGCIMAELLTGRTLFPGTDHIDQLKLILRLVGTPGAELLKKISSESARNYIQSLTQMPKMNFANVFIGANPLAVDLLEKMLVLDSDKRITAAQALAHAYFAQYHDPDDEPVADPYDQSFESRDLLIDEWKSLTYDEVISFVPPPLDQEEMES
# How it was run: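 ELISA kinase assays run in parallel for JNK3 and p38α, with 60 min incubation. IC50 values are the mean of three experiments.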
# [3] = target: Casein kinase I isoform gamma-2 (Homo sapiens) (UniProt P78368); assay: Inhibition of CK1 gamma2 (unknown origin) assessed as residual activity at 1 uM relative to control
# Sequence of Casein kinase I isoform gamma-2 (Homo sapiens) (P78368 whole entry, looked up, canonical isoform): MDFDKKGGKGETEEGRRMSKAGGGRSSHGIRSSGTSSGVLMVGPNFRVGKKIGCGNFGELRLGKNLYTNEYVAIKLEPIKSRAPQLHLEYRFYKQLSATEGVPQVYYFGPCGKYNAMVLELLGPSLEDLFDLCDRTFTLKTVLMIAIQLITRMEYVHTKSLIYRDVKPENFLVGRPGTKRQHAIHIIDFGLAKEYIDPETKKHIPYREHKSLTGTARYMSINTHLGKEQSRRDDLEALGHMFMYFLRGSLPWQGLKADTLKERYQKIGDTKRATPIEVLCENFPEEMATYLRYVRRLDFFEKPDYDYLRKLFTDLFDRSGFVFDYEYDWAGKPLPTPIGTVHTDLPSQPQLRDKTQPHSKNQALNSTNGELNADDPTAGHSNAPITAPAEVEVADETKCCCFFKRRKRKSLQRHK
# How it was run: (§1)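 Each inhibitor is tested at a single concentration, 1 µM or 0.5 µM depending on the compound. Results are reported as residual kinase activity.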
# [4] = target: Casein kinase I isoform gamma-3 (Homo sapiens) (UniProt Q9Y6M4); assay: Inhibition of CK1 gamma3 (unknown origin) assessed as residual activity at 1 uM relative to control; how it was run: as §1
# Sequence of Casein kinase I isoform gamma-3 (Homo sapiens) (Q9Y6M4 whole entry, looked up, canonical isoform): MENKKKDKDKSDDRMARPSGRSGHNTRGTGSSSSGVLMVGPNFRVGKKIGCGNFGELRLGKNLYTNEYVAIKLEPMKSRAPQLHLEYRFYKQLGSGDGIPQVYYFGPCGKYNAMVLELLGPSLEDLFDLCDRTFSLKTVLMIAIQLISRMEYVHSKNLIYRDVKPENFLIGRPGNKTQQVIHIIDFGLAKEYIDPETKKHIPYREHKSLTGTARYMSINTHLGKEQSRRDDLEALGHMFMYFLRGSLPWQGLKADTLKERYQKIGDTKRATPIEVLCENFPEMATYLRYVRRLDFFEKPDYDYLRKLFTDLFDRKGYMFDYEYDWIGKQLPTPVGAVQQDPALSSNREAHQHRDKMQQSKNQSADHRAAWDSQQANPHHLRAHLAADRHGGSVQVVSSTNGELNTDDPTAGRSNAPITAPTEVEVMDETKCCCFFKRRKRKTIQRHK
# [5] = target: Mitogen-activated protein kinase kinase kinase 11 (Homo sapiens) (UniProt Q16584); assay: Inhibition of MAP3K11 (unknown origin) assessed as residual activity at 1 uM relative to control; how it was run: as §1
# Sequence of Mitogen-activated protein kinase kinase kinase 11 (Homo sapiens) (Q16584 whole entry, looked up): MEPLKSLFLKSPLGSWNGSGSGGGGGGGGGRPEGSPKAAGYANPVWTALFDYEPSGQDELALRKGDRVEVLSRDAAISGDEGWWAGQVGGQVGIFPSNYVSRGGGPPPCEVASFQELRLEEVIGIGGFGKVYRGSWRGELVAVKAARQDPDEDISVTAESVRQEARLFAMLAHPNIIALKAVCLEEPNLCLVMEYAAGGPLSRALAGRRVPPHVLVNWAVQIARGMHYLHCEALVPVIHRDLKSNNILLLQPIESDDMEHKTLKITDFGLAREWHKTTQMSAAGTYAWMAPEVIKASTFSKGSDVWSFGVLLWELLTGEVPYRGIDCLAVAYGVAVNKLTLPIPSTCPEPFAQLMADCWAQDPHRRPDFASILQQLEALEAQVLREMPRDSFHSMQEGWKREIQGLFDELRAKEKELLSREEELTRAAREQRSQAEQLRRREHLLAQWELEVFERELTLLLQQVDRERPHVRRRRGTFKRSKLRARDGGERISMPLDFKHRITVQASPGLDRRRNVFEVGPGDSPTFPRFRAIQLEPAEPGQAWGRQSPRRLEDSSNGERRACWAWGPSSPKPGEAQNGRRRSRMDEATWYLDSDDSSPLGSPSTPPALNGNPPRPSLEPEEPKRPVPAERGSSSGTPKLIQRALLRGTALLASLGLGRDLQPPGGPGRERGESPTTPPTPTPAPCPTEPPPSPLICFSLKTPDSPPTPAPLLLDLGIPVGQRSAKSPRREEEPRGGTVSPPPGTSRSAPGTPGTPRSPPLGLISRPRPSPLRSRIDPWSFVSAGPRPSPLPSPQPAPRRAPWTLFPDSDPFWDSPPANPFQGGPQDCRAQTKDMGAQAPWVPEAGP
# [6] = target: T1, Dual specificity mitogen-activated protein kinase kinase 7 (Homo sapiens) (UniProt O14733); assay: Inhibition of full length human GST-HIS tagged MKK7 expressed in Sf9 cells assessed as residual activity at 1 uM relative to control; how it was run: as §1
# T1 sequence (whole entry): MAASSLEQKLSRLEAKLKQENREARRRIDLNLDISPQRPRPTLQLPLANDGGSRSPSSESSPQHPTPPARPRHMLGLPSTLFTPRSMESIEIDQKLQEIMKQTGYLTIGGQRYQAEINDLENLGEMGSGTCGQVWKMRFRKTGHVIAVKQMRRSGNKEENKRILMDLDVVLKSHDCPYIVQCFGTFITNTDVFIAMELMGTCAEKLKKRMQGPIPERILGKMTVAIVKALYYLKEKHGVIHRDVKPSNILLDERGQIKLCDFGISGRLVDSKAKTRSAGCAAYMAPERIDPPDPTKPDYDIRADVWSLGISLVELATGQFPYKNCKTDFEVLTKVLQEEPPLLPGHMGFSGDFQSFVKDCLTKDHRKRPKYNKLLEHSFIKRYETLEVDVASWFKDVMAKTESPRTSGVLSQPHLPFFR
# [7] = target: T2, Serine/threonine-protein kinase Sgk1 (Homo sapiens) (UniProt O00141); assay: Inhibition of full length human GST-tagged SGK1 expressed in Sf9 cells assessed as residual activity at 1 uM relative to control; how it was run: as §1
# T2 sequence (whole entry): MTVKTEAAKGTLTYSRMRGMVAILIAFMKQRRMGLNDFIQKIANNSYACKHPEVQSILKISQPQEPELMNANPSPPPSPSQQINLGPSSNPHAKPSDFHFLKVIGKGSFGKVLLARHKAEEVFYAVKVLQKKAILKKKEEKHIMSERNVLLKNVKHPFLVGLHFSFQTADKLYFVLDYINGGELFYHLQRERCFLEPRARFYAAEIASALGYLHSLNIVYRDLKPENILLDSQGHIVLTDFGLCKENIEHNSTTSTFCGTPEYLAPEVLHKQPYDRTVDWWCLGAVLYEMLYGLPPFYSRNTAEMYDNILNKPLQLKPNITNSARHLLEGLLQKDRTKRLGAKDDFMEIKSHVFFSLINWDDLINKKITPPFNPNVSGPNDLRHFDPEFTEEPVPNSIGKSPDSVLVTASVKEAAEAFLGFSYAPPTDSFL
# [8] = target: T3, Serine/threonine-protein kinase TAO2 (Homo sapiens) (UniProt Q9UL54); assay: Inhibition of TAOK2 (unknown origin) assessed as residual activity at 1 uM relative to control; how it was run: as §1
# T3 sequence (whole entry): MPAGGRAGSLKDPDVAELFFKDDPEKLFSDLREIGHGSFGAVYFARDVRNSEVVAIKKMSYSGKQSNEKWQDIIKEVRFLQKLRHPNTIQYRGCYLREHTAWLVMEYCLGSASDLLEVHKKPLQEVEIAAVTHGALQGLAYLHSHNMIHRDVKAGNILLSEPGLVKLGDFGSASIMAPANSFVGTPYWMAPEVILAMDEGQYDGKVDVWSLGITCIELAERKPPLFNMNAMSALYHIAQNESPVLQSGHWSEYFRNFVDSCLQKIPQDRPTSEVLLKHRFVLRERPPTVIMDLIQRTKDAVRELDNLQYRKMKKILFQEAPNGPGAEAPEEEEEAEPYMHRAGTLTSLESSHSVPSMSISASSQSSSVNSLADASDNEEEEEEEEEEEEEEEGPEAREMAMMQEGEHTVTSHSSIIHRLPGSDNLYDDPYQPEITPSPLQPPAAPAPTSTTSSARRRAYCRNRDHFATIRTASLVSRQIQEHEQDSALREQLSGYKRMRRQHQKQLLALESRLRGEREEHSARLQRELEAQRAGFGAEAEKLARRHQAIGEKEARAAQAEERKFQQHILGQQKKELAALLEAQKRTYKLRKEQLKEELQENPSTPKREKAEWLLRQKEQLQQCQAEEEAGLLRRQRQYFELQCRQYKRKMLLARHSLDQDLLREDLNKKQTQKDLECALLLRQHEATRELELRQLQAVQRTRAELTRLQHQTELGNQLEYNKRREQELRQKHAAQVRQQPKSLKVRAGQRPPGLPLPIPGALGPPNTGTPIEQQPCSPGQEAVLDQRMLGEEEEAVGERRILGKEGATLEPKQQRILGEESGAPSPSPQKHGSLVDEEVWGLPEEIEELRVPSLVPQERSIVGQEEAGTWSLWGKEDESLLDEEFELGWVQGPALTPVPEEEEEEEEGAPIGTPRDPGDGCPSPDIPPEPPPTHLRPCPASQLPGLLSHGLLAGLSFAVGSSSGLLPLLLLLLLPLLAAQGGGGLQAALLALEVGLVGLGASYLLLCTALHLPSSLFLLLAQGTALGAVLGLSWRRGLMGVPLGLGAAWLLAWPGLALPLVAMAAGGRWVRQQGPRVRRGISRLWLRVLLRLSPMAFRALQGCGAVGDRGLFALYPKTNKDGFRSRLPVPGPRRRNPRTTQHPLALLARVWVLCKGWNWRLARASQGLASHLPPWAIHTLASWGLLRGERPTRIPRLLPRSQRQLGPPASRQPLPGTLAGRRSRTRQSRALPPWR
# [9] = target: Serine/threonine-protein kinase 16 (Homo sapiens) (UniProt O75716); assay: Inhibition of full length human GST-tagged TSF1 expressed in Sf9 cells assessed as residual activity at 1 uM relative to control; how it was run: as §1
# Sequence of Serine/threonine-protein kinase 16 (Homo sapiens) (O75716 whole entry): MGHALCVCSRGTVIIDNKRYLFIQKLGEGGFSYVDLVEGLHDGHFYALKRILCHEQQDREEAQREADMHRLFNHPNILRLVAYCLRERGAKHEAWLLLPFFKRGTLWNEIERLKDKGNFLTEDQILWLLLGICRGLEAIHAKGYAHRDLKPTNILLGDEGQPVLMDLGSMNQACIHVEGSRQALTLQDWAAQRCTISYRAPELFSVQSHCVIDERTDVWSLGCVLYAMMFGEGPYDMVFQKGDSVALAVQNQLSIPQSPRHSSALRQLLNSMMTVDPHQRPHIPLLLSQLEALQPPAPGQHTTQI
# [10] = target: Mitogen-activated protein kinase kinase kinase 20 (Homo sapiens) (UniProt Q9NYL2); assay: Inhibition of ZAK (unknown origin) assessed as residual activity at 1 uM relative to control; how it was run: as §1
# Sequence of Mitogen-activated protein kinase kinase kinase 20 (Homo sapiens) (Q9NYL2 2-800 limits assumed): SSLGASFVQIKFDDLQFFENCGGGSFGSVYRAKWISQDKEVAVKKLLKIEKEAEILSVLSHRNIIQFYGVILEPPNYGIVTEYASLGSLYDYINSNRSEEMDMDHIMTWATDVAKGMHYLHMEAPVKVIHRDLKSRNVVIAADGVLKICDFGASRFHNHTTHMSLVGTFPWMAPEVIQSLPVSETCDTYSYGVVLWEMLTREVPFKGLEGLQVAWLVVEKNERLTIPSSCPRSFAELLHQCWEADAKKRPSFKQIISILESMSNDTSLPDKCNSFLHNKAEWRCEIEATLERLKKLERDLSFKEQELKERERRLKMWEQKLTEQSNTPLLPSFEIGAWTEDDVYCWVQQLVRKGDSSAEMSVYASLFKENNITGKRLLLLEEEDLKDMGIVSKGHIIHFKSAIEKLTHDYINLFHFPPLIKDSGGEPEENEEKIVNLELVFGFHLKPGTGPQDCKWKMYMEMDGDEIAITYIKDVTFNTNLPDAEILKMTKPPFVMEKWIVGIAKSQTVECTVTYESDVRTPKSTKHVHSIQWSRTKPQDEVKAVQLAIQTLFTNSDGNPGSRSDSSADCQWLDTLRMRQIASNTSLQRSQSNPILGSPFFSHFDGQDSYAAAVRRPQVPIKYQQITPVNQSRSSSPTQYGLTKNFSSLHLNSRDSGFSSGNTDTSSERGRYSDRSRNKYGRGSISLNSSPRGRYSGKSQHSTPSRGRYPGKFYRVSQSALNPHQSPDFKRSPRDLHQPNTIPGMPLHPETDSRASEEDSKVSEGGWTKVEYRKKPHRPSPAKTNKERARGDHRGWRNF
# [11] = Drug metabolism in human liver microsomes at 100 uM preincubated with NADPH regenerating system for 5 mins followed by addition of liver microsomes measured after 190 mins by LC-MS analysis; format: ADME, microsome; details: read-out: Drug metabolism
# Sequence of Mitogen-activated protein kinase 10 (P53779 whole entry, the tested form may be a part): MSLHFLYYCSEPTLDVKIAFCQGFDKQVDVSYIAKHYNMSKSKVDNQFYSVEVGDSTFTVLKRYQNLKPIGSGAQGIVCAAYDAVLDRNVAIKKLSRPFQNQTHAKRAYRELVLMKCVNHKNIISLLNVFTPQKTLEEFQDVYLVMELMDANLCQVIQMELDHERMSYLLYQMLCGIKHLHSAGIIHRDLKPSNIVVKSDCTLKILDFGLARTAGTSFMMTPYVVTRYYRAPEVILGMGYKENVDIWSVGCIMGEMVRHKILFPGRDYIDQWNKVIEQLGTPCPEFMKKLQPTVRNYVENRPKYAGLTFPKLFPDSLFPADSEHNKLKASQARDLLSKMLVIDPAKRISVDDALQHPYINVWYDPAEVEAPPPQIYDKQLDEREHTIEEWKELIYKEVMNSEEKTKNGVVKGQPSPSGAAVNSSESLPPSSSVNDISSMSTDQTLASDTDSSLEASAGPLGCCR
compound,measurement,setting,value
C=CC(=O)Nc1cccc(C(=O)Nc2ccc(Nc3cc(-c4[nH]c(SC)nc4C)ccn3)cc2)c1,pIC50,[1],8.70
same,pIC50,[2],5.71
same,Activity,[3],10 to 29%
same,Activity,[4],10 to 29%
same,Activity,[5],10 to 29%
same,Activity,[6],10 to 29%
same,Activity,[7],10 to 29%
same,Activity,[8],10 to 29%
same,Activity,[9],10 to 29%
same,Activity,[10],10 to 29%
same,"metabolised at 190 min, 100 µM",[11],31%

# From ChEMBL document CHEMBL4002589, “Tri- and Tetrasubstituted Pyridinylimidazoles as Covalent Inhibitors of c-Jun N-Terminal Kinase 3” (J Med Chem, 2017)
